# Biological target: Epidermal growth factor receptor (Homo sapiens) (UniProt P00533)
# Experiment: Inhibition of EGFR (unknown origin) at 1 uM relative to control; values are per cent of control
# Conditions: not given
row,Compound,residual activity [%]
1,COc1ccc(-c2nc(-c3ccnc(N)n3)sc2C(N)=O)c(Cl)c1,81
2,CCOC(=O)c1sc(-c2ccncc2)nc1O,78
3,NC(=O)c1sc(-c2ccnc(N)n2)nc1-c1ccc(Cl)cc1Cl,100

# Biological target: T1, Myotonin-protein kinase (Homo sapiens) (UniProt Q09013)
# T1 sequence (whole entry): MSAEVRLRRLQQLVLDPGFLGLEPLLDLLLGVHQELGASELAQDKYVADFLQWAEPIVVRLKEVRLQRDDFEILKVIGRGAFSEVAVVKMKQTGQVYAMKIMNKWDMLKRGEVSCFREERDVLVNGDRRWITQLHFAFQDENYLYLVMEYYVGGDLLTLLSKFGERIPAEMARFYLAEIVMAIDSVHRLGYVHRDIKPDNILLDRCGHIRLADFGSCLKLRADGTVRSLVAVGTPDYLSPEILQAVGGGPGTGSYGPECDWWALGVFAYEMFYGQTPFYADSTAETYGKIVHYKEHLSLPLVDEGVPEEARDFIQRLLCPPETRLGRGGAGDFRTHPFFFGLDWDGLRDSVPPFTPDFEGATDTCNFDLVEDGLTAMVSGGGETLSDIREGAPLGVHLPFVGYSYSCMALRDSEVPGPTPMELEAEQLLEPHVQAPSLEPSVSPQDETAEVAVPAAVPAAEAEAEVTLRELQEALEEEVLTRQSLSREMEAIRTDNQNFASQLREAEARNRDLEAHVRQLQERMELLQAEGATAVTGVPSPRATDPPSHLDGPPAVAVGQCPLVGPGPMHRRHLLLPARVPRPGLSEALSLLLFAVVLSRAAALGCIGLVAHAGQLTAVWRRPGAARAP
# Experiment: Inhibition of DMPK (unknown origin) at 1 uM relative to control; values are per cent of control
# Conditions: not given
row,Compound,residual activity [%]
1,COc1ccc(-c2nc(-c3ccnc(N)n3)sc2C(N)=O)c(Cl)c1,50
2,CCOC(=O)c1sc(-c2ccncc2)nc1O,88
3,NC(=O)c1sc(-c2ccnc(N)n2)nc1-c1ccc(Cl)cc1Cl,100

# Biological target: MAP kinase-interacting serine/threonine-protein kinase 1 (Homo sapiens) (UniProt Q9BUB5)
# Experiment: Inhibition of MKNK1 (unknown origin) at 1 uM relative to control; values are per cent of control
# Conditions: not given
row,Compound,residual activity [%]
1,COc1ccc(-c2nc(-c3ccnc(N)n3)sc2C(N)=O)c(Cl)c1,55
2,CCOC(=O)c1sc(-c2ccncc2)nc1O,100
3,NC(=O)c1sc(-c2ccnc(N)n2)nc1-c1ccc(Cl)cc1Cl,84

# Biological target: Serine/threonine-protein kinase 33 (Homo sapiens) (UniProt Q9BYT3)
# Experiment: Inhibition of STK33 (unknown origin) at 1 uM relative to control
# Conditions: values are per cent of control
# In short: (§1)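 KinomeSCAN competitive binding panel of 100 kinases; compounds tested at 1 µM in duplicate; read-out is percent […] control.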
# Chain of Serine/threonine-protein kinase 33 (Homo sapiens) (Q9BYT3 whole entry, looked up): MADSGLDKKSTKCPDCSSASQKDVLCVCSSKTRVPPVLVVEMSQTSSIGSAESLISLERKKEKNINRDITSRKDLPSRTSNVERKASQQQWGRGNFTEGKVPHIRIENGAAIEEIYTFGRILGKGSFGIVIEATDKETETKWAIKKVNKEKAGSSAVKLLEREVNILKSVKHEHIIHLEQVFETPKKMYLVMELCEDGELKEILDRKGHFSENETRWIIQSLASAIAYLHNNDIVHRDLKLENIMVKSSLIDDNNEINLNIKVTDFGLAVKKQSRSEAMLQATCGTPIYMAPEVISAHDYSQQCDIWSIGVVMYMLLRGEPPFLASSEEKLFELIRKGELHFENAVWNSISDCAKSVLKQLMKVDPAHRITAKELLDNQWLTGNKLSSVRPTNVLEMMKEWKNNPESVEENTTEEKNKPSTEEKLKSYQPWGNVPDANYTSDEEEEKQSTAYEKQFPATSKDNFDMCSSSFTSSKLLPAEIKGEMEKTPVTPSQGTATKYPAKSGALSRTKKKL
row,Compound,"residual binding, % of control [%]"
1,COc1ccc(-c2nc(-c3ccnc(N)n3)sc2C(N)=O)c(Cl)c1,100
2,CCOC(=O)c1sc(-c2ccncc2)nc1O,100
3,NC(=O)c1sc(-c2ccnc(N)n2)nc1-c1ccc(Cl)cc1Cl,100

# Biological target: Tyrosine-protein kinase ABL1 (Homo sapiens) (UniProt P00519)
# Experiment: Inhibition of nonphosphorylated ABL1 (unknown origin) at 1 uM relative to control; values are per cent of control
# Conditions: not given
# Chain of Tyrosine-protein kinase ABL1 (Homo sapiens) (P00519 whole entry): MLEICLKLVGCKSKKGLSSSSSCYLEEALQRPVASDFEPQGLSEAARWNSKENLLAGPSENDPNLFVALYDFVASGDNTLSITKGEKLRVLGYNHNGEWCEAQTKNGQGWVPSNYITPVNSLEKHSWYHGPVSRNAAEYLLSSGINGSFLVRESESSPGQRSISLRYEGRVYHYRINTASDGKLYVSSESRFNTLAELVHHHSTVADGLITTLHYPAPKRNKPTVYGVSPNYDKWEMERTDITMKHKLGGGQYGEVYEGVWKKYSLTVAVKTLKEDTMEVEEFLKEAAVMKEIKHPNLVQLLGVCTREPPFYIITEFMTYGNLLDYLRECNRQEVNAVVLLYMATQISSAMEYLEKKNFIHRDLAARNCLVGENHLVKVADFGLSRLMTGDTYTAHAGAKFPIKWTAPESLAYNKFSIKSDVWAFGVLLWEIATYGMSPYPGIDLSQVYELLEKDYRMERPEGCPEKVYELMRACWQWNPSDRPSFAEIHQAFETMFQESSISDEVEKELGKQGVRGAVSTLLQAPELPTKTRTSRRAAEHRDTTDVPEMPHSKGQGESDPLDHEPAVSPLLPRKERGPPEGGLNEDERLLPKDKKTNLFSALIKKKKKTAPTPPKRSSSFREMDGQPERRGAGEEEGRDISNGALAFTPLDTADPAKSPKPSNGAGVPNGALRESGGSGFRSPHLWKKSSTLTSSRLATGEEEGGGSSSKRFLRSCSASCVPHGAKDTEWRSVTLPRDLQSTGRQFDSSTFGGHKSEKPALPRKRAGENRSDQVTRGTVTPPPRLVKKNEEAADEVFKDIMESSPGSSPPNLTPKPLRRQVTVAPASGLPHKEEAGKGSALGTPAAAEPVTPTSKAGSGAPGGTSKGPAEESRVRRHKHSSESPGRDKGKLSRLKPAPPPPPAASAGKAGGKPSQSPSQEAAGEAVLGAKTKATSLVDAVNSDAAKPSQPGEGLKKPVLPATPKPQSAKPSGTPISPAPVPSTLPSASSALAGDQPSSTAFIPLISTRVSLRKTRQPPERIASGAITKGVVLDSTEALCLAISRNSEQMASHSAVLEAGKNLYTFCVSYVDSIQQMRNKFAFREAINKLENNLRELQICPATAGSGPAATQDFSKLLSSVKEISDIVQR
row,Compound,residual activity [%]
1,COc1ccc(-c2nc(-c3ccnc(N)n3)sc2C(N)=O)c(Cl)c1,100
2,CCOC(=O)c1sc(-c2ccncc2)nc1O,87
3,NC(=O)c1sc(-c2ccnc(N)n2)nc1-c1ccc(Cl)cc1Cl,100

# Biological target: High affinity nerve growth factor receptor (Homo sapiens) (UniProt P04629)
# Experiment: Inhibition of TRKA (unknown origin) at 1 uM relative to control
# Conditions: values are per cent of control
# In short: as §1
# Chain of High affinity nerve growth factor receptor (Homo sapiens) (P04629 33-796 limits assumed): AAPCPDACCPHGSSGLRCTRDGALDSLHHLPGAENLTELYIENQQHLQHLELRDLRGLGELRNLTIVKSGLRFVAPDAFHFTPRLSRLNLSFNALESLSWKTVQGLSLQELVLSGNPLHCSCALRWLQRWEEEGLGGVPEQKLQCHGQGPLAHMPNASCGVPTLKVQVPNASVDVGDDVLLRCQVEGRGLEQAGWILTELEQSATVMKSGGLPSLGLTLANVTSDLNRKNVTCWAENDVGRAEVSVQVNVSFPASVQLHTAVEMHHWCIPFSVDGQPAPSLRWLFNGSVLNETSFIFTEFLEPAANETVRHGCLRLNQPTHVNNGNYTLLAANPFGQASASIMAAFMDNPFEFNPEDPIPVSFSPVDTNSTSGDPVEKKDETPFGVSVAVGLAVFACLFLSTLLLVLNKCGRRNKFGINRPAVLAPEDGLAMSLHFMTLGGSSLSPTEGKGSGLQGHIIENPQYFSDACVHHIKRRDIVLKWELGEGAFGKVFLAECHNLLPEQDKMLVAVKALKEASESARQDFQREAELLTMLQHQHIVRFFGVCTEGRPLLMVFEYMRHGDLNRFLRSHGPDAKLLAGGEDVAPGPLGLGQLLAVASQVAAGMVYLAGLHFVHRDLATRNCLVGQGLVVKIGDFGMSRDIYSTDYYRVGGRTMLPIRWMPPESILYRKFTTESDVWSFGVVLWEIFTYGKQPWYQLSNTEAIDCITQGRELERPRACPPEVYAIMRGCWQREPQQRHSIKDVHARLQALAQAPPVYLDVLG
row,Compound,"residual binding, % of control [%]"
1,COc1ccc(-c2nc(-c3ccnc(N)n3)sc2C(N)=O)c(Cl)c1,92
2,CCOC(=O)c1sc(-c2ccncc2)nc1O,100
3,NC(=O)c1sc(-c2ccnc(N)n2)nc1-c1ccc(Cl)cc1Cl,100

# Biological target: T2, Serine/threonine-protein kinase TBK1 (Homo sapiens) (UniProt Q9UHD2)
# T2 sequence (whole entry): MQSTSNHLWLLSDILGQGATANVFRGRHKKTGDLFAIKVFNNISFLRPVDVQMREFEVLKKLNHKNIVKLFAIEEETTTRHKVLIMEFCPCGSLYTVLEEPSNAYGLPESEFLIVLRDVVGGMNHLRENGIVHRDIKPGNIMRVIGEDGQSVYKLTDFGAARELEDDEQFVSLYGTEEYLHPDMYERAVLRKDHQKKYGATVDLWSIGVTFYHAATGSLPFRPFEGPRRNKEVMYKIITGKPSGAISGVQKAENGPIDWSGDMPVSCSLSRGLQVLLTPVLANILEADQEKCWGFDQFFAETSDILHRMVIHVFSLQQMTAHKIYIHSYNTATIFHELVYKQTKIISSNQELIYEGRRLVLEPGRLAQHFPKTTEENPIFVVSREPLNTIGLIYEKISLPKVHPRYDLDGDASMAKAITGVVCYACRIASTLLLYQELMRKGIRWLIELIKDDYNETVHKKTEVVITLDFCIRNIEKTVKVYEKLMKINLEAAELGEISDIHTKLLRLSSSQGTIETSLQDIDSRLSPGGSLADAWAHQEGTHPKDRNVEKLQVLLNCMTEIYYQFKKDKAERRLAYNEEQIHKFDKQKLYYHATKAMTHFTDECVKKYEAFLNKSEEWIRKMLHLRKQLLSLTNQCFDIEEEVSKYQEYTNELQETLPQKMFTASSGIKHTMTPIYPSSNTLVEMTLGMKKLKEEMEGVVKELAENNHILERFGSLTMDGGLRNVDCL
# Experiment: Inhibition of TBK1 (unknown origin) at 1 uM relative to control
# Conditions: values are per cent of control
# In short: as §1
row,Compound,"residual binding, % of control [%]"
1,COc1ccc(-c2nc(-c3ccnc(N)n3)sc2C(N)=O)c(Cl)c1,100
2,CCOC(=O)c1sc(-c2ccncc2)nc1O,100
3,NC(=O)c1sc(-c2ccnc(N)n2)nc1-c1ccc(Cl)cc1Cl,85

# Biological target: T3, Interleukin-1 receptor-associated kinase 4 (Homo sapiens) (UniProt Q9NWZ3)
# T3 sequence (whole entry): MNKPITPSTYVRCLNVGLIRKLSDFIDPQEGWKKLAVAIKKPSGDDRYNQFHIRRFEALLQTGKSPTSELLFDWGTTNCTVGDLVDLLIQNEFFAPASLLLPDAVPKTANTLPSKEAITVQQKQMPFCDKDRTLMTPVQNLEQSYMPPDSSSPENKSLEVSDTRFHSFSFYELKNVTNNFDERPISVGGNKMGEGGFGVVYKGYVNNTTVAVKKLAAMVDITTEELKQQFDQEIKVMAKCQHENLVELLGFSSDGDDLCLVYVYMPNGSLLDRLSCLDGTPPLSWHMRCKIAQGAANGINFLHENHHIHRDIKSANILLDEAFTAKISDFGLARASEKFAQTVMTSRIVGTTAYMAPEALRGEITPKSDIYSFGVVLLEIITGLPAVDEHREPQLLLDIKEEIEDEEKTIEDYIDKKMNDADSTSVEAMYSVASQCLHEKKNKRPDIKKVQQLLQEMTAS
# Experiment: Inhibition of IRAK4 (unknown origin) at 1 uM relative to control; values are per cent of control
# Conditions: not given
row,Compound,residual activity [%]
1,COc1ccc(-c2nc(-c3ccnc(N)n3)sc2C(N)=O)c(Cl)c1,100
2,CCOC(=O)c1sc(-c2ccncc2)nc1O,100
3,NC(=O)c1sc(-c2ccnc(N)n2)nc1-c1ccc(Cl)cc1Cl,91

# Biological target: Serine/threonine-protein kinase/endoribonuclease IRE1 (Homo sapiens) (UniProt O75460)
# Experiment: Inhibition of ERN1 (unknown origin) at 1 uM relative to control; values are per cent of control
# Conditions: not given
# Chain of Serine/threonine-protein kinase/endoribonuclease IRE1 (Homo sapiens) (O75460 19-977 limits assumed): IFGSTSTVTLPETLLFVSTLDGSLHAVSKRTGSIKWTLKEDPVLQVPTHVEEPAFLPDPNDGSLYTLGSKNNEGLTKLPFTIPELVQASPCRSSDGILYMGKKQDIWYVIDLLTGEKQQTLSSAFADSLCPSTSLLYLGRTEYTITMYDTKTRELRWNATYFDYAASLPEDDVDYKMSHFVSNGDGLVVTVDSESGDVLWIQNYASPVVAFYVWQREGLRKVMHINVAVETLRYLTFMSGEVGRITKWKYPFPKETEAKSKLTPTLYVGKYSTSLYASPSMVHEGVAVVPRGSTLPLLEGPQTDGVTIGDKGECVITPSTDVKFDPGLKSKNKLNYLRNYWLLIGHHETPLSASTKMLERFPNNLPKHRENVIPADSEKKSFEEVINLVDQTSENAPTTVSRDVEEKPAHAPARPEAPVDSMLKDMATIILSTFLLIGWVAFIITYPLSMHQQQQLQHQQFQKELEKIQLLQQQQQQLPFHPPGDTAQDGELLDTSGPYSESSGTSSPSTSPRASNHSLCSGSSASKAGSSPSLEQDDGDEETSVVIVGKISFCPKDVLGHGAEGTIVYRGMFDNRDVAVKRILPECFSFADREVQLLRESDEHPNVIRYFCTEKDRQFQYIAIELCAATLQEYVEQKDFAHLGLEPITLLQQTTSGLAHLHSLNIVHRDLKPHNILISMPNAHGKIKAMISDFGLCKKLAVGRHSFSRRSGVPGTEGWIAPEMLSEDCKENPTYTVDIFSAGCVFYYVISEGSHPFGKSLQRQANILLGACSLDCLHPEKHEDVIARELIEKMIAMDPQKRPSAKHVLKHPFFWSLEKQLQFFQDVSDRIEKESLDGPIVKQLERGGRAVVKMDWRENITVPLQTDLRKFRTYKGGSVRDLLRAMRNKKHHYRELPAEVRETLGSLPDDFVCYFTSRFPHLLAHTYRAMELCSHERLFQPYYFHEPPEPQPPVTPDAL
row,Compound,residual activity [%]
1,COc1ccc(-c2nc(-c3ccnc(N)n3)sc2C(N)=O)c(Cl)c1,32
2,CCOC(=O)c1sc(-c2ccncc2)nc1O,100
3,NC(=O)c1sc(-c2ccnc(N)n2)nc1-c1ccc(Cl)cc1Cl,100

# Biological target: Serine/threonine-protein kinase 32B (Homo sapiens) (UniProt Q9NY57)
# Experiment: Inhibition of YANK2 (unknown origin) at 1 uM relative to control
# Conditions: values are per cent of control
# In short: as §1
# Chain of Serine/threonine-protein kinase 32B (Homo sapiens) (Q9NY57 whole entry): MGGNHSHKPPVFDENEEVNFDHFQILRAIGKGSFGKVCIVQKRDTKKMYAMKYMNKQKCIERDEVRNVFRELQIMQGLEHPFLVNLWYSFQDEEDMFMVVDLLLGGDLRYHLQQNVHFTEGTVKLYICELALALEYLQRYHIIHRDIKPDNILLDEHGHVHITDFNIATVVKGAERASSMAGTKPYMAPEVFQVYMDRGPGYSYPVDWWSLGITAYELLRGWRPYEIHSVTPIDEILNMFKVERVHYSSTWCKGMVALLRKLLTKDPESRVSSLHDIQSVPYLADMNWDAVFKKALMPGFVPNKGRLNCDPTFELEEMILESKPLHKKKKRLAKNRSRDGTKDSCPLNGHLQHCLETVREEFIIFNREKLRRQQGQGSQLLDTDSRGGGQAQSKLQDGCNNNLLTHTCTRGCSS
row,Compound,"residual binding, % of control [%]"
1,COc1ccc(-c2nc(-c3ccnc(N)n3)sc2C(N)=O)c(Cl)c1,88
2,CCOC(=O)c1sc(-c2ccncc2)nc1O,82
3,NC(=O)c1sc(-c2ccnc(N)n2)nc1-c1ccc(Cl)cc1Cl,100

# Biological target: Mitogen-activated protein kinase kinase kinase 9 (Homo sapiens) (UniProt P80192)
# Experiment: Inhibition of MLK1 (unknown origin) at 1 uM relative to control; values are per cent of control
# Conditions: not given
row,Compound,residual activity [%]
1,COc1ccc(-c2nc(-c3ccnc(N)n3)sc2C(N)=O)c(Cl)c1,94
2,CCOC(=O)c1sc(-c2ccncc2)nc1O,90
3,NC(=O)c1sc(-c2ccnc(N)n2)nc1-c1ccc(Cl)cc1Cl,99

# Biological target: Serine/threonine-protein kinase Nek4 (Homo sapiens) (UniProt P51957)
# Experiment: Inhibition of NEK4 (unknown origin) at 1 uM relative to control; values are per cent of control
# Conditions: not given
# Chain of Serine/threonine-protein kinase Nek4 (Homo sapiens) (P51957 whole entry, looked up): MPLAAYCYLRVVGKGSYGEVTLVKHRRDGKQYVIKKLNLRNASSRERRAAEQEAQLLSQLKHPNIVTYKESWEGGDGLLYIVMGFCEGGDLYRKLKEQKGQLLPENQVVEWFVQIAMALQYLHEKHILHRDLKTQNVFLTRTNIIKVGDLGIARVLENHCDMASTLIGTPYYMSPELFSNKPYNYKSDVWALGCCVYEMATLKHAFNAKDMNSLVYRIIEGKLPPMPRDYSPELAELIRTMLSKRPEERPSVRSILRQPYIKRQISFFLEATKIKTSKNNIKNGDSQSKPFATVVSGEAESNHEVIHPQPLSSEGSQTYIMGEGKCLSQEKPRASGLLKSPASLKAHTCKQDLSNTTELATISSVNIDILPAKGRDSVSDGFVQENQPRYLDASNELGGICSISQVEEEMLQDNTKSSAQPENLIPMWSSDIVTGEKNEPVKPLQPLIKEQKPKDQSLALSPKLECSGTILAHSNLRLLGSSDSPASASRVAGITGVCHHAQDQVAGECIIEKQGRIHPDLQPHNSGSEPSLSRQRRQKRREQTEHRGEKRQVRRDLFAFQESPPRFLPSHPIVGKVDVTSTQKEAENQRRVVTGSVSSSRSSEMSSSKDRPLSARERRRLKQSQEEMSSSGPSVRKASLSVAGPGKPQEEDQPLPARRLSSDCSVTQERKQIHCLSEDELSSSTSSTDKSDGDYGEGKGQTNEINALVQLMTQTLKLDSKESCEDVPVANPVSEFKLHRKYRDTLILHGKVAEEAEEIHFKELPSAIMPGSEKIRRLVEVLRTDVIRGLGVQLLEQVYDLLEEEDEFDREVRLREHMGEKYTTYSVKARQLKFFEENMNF
row,Compound,residual activity [%]
1,COc1ccc(-c2nc(-c3ccnc(N)n3)sc2C(N)=O)c(Cl)c1,76
2,CCOC(=O)c1sc(-c2ccncc2)nc1O,100
3,NC(=O)c1sc(-c2ccnc(N)n2)nc1-c1ccc(Cl)cc1Cl,93

# — ChEMBL document CHEMBL3259739, “Synthesis and structure-activity relationship of trisubstituted thiazoles as Cdc7 kinase inhibitors” (Eur J Med Chem, 2014)
